Data published in ChEMBL document CHEMBL1152452, “Modifications incorporated in CpG motifs of oligodeoxynucleotides lead to antagonist activity of toll-like receptors 7 and 9” (2009).
The source made the active and inactive calls. No cut-off for these calls is given here.

Columns and labels:
Splenocyte [1] = test: Immunostimulatory activity in C57BL/6 mouse splenocytes assessed as induction of IL6 secretion at 2 to 10 ug/ml after 24 hrs by sandwich ELISA; type: functional, cell-based
How it was run: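 C57BL/6 splenocytes (mice 5–8 weeks) at 5 × 10^6 cells/mL in RPMI complete medium. ODNs dissolved in PBS were added and the cells incubated at 37 °C for 24 h. Supernatant IL-12 or IL-6 was measured by sandwich ELISA. Runs were done two or three times, in duplicate per concentration.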

Mus musculus [2] = test: Immunostimulatory activity in C57BL/6 mouse assessed as inhibition of TLR7 agonist-induced IL10 production in serum at 5 mg/kg, sc administered 24 hrs prior to TLR7 agonist challenge measured after 2 hrs by Luminex multiplex assay; type: functional; settings: C57BL/6, sc, route subcutaneous
Mus musculus [3] = test: Immunostimulatory activity in C57BL/6 mouse assessed as inhibition of 5'-CTATCTGACGTTCTCTGT-3'-induced IL12 production in serum at 2 mg/kg, sc administered 24 hrs prior to 5'-CTATCTGACGTTCTCTGT-3' challenge measured after 2 hrs by sandwich ELISA; type: functional; settings: C57BL/6, sc, route subcutaneous
How it was run: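 C57BL/6 mice were pretreated sc in the right flank with 2, 5 or 10 mg/kg ODN. After 24 h, the TLR9 agonist ODN was given at 0.5 mg/kg sc in the left flank. Serum IL-12 was measured by ELISA 2 h later. Representative of two experiments.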

Mus musculus [4] = test: Immunostimulatory activity in C57BL/6 mouse assessed as induction of IL10 level in serum at 2 mg/kg, sc after 2 hrs by Luminex multiplex assay; type: functional, organism-based; design: dose 2 mg/kg
How it was run: (§1)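 Female C57BL/6 mice, 5–6 weeks old, n = 3, received a single 2 mg/kg subcutaneous ODN injection in the right flank. Blood was taken by retro-orbital bleeding 2 h later. Naive mice served as baseline. Representative of three experiments.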

Mus musculus [5] = test: Immunostimulatory activity in C57BL/6 mouse assessed as inhibition of 5'-CTATCTGACGTTCTCTGT-3'-induced MIP-1alpha production in serum at 2 mg/kg, sc administered 24 hrs prior to 5'-CTATCTGACGTTCTCTGT-3' challenge measured after 2 hrs by Luminex multiplex assay; type: functional, organism-based; design: dose 2 mg/kg
How it was run: (§2)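 C57BL/6 mice received 2 mg/kg ODN sc in one flank. After 24 h, the TLR9 agonist ODN was given at 0.5 mg/kg sc in the opposite flank. Blood was drawn 2 h later and serum cytokines/chemokines were quantified by Luminex multiplex assay. Percent inhibition was taken against the agonist alone. Representative of three experiments.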

Mus musculus [6] = test: Immunostimulatory activity in C57BL/6 mouse assessed as inhibition of 5'-CTATCTGACGTTCTCTGT-3'-induced MCP1 production in serum at 2 mg/kg, sc administered 24 hrs prior to 5'-CTATCTGACGTTCTCTGT-3' challenge measured after 2 hrs by Luminex multiplex assay; type: functional, organism-based; design: dose 2 mg/kg; how it was run: as §2
Mus musculus [7] = test: Immunostimulatory activity in C57BL/6 mouse assessed as inhibition of 0.5 mg/kg 5'-CTATCTGACGTTCTCTGT-3'-induced IL12 production in serum at 10 mg/kg, sc administered 24 hrs prior to 5'-CTATCTGACGTTCTCTGT-3' challenge measured after 2 hrs by sandwich ELISA; type: functional
How it was run: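 C57BL/6 mice received 10 mg/kg ODN sc in the right flank. After 24 h, the CpG TLR9 agonist ODN was given sc in the left flank at 0.25, 0.5 or 1 mg/kg. Serum IL-12 was measured by ELISA 2 h after challenge. Naive mice served as reference. Representative of two experiments.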

Splenocyte [8] = test: Inhibition of 5'-CTATCTGACGTTCTCTGT-3'-induced IL12 secretion in C57BL/6 mouse splenocytes after 24 hrs by sandwich ELISA; type: functional, cell-based
How it was run: (§3)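 Splenocytes from 5–8-week C57BL/6 mice, 5 × 10^6 cells/mL in RPMI complete medium, were co-incubated with the TLR9 agonist ODN (1 µg/mL) plus test ODN at 1 or 4 µg/mL, or over a concentration series, at 37 °C for 24 h. Supernatant IL-12 or IL-6 was measured by sandwich ELISA. Runs were done in duplicate, with three independent experiments.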

Mus musculus [9] = test: Immunostimulatory activity in C57BL/6 mouse assessed as inhibition of 5'-CTATCTGACGTTCTCTGT-3'-induced IL10 production in serum at 5 mg/kg, sc administered 24 hrs prior to 5'-CTATCTGACGTTCTCTGT-3' challenge measured after 2 hrs by Luminex multiplex assay; type: functional; settings: C57BL/6, sc, route subcutaneous
Mus musculus [10] = test: Immunostimulatory activity in C57BL/6 mouse assessed as induction of IL12 level in serum at 2 mg/kg, sc after 2 hrs by sandwich ELISA; type: functional, organism-based; design: dose 2 mg/kg; how it was run: as §1
Mus musculus [11] = test: Immunostimulatory activity in C57BL/6 mouse assessed as induction of MCP1 level in serum at 2 mg/kg, sc after 2 hrs by Luminex multiplex assay; type: functional, organism-based; design: dose 2 mg/kg; how it was run: as §1
Mus musculus [12] = test: Immunostimulatory activity in C57BL/6 mouse assessed as inhibition of TLR7 agonist-induced KC production in serum at 5 mg/kg, sc administered 24 hrs prior to TLR7 agonist challenge measured after 2 hrs by Luminex multiplex assay; type: functional; settings: C57BL/6, sc, route subcutaneous
Mus musculus [13] = test: Immunostimulatory activity in C57BL/6 mouse assessed as inhibition of LPS-induced IL6 production in serum at 10 mg/kg, sc administered 24 hrs prior to LPS challenge measured after 2 hrs by Luminex multiplex assay
Mus musculus [14] = test: Immunostimulatory activity in C57BL/6 mouse assessed as inhibition of TLR3 agonist-induced TNFalpha production in serum at 10 mg/kg, sc administered 24 hrs prior to TLR3 agonist challenge measured after 2 hrs by Luminex multiplex assay
Mus musculus [15] = test: Immunostimulatory activity in C57BL/6 mouse assessed as induction of TNFalpha level in serum at 2 mg/kg, sc after 2 hrs by Luminex multiplex assay; type: functional, organism-based; design: dose 2 mg/kg; how it was run: as §1
Splenocyte [16] = test: Inhibition of 5'-CTATCTGACGTTCTCTGT-3'-induced IL6 secretion in C57BL/6 mouse splenocytes after 24 hrs by sandwich ELISA; type: functional, cell-based; how it was run: as §3
Mus musculus [17] = test: Immunostimulatory activity in C57BL/6 mouse assessed as inhibition of LPS-induced MIP1a production in serum at 10 mg/kg, sc administered 24 hrs prior to LPS challenge measured after 2 hrs by Luminex multiplex assay
Mus musculus [18] = test: Immunostimulatory activity in C57BL/6 mouse assessed as inhibition of 5'-CTATCTGACGTTCTCTGT-3'-induced IL10 production in serum at 2 mg/kg, sc administered 24 hrs prior to 5'-CTATCTGACGTTCTCTGT-3' challenge measured after 2 hrs by Luminex multiplex assay; type: functional, organism-based; design: dose 2 mg/kg; how it was run: as §2
Mus musculus [19] = test: Immunostimulatory activity in C57BL/6 mouse assessed as inhibition of LPS-induced TNFalpha production in serum at 10 mg/kg, sc administered 24 hrs prior to LPS challenge measured after 2 hrs by Luminex multiplex assay

COC1[C@H](n2cnc3c(=O)[nH]c(N)nc32)O[C@H](COP(=O)(S)O[C@H]2C[C@H](n3cc(C)c(N)nc3=O)O[C@@H]2COP(=O)(S)O[C@H]2C[C@H](n3cnc4c(N)ncnc43)O[C@@H]2COP(=O)(S)O[C@H]2C[C@H](n3cnc4c(=O)[nH]c(N)nc43)O[C@@H]2COP(=O)(S)O[C@H]2C[C@H](n3cc(C)c(=O)[nH]c3=O)O[C@@H]2COP(=O)(S)O[C@H]2C[C@H](n3ccc(N)nc3=O)O[C@@H]2COP(=O)(S)O[C@H]2C[C@H](n3cc(C)c(=O)[nH]c3=O)O[C@@H]2COP(=O)(S)O[C@H]2C[C@H](n3cnc4c(N)ncnc43)O[C@@H]2COP(=O)(S)O[C@H]2C[C@H](n3cc(C)c(=O)[nH]c3=O)O[C@@H]2COP(=O)(S)O[C@H]2C[C@H](n3ccc(N)nc3=O)O[C@@H]2CO)[C@H]1OP(=O)(S)OC[C@H]1O[C@@H](n2cc(C)c(=O)[nH]c2=O)C[C@@H]1OP(=O)(S)OC[C@H]1O[C@@H](n2cc(C)c(=O)[nH]c2=O)C[C@@H]1OP(=O)(S)OC[C@H]1O[C@@H](n2ccc(N)nc2=O)C[C@@H]1OP(=O)(S)OC[C@H]1O[C@@H](n2cc(C)c(=O)[nH]c2=O)C[C@@H]1OP(=O)(S)OC[C@H]1O[C@@H](n2ccc(N)nc2=O)C[C@@H]1OP(=O)(S)OC[C@H]1O[C@@H](n2cc(C)c(=O)[nH]c2=O)C[C@@H]1OP(=O)(S)OC[C@H]1O[C@@H](n2cnc3c(=O)[nH]c(N)nc32)C[C@@H]1OP(=O)(S)OC[C@H]1O[C@@H](n2cc(C)c(=O)[nH]c2=O)C[C@@H]1O (some centres undefined)
Activity (Splenocyte [1]): Active | inhibition in vivo at 5 mg/kg (Mus musculus [2]): 50% | inhibition in vivo at 2 mg/kg (Mus musculus [3]): 14% | Activity (Mus musculus [4]): inactive | Activity (Mus musculus [5]): Active | Activity (Mus musculus [6]): Active | inhibition (INH) (Mus musculus [7]): 66% | Activity (Splenocyte [8]): Dose-dependent effect | inhibition in vivo at 5 mg/kg (Mus musculus [9]): 50% | Activity (Mus musculus [10]): inactive | Activity (Mus musculus [11]): inactive | inhibition in vivo at 5 mg/kg (Mus musculus [12]): 50% | Activity (Mus musculus [13]): inactive | Activity (Mus musculus [14]): inactive | Activity (Mus musculus [15]): inactive | Activity (Splenocyte [16]): Dose-dependent effect | Activity (Mus musculus [17]): inactive | Activity (Mus musculus [18]): Active | Activity (Mus musculus [19]): inactive
